Assay results reported in ChEMBL document CHEMBL1629689, “Cross-resistance to nitro drugs and implications for treatment of human African trypanosomiasis” (Antimicrob Agents Chemother, 2010).
≈ marks a conversion by molar mass, not a printed value. Calls of active or inactive are those of the source. The calls are words filed in the database; no cut-off is given here.

Experiments:
Trypanosoma brucei [1] = experiment: Antimicrobial activity against Trypanosoma brucei NfxR2; format: functional, organism-based
Procedure, shortened: (§1)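 T. brucei bloodstream-form single-marker S427 (wild type) and cloned nifurtimox-resistant lines, cultured at 37°C in HMI9-T with 2.5 µg/ml G418. Growth inhibition measured, data corrected for background cell density and expressed as % of untreated cells. EC50 from a two-parameter fit with slope factor. At least three independent experiments; weighted means ± weighted SD.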

Trypanosoma brucei [2] = experiment: Selectivity ratio of EC50 for Trypanosoma brucei NfxR2 to EC50 for Trypanosoma brucei; format: functional
Procedure, shortened: (§2)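 Resistance factor taken as EC50 for resistant cells divided by EC50 for wild-type S427 bloodstream T. brucei, both from the same in vitro growth-inhibition assay. EC50 values come from at least three independent experiments.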

Trypanosoma brucei [3] = experiment: Antimicrobial activity against Trypanosoma brucei; format: functional, organism-based; procedure, shortened: as §1
Trypanosoma brucei [4] = experiment: Selectivity ratio of EC50 for Trypanosoma brucei NfxR1 to EC50 for Trypanosoma brucei; format: functional; procedure, shortened: as §2
Trypanosoma brucei [5] = experiment: Antimicrobial activity against Trypanosoma brucei NfxR1; format: functional, organism-based; procedure, shortened: as §1
Trypanosoma brucei [6] = experiment: Antimicrobial activity against wild type Trypanosoma brucei infected in dosed NMRI administered QD for 3 days measured on day 6 by neubuaer hemocytometry
Trypanosoma brucei [7] = experiment: Antimicrobial activity against Trypanosoma brucei wild type
Blood [8] = experiment: Metabolic stability in blood of NMRI mouse assessed as accumulation of sulfoxide metabolite at 200 mg/kg, po measured after 2 hrs; format: ADME, organism-based; set-up: dose 200 mg/kg, route oral; details: in vivo
Procedure, shortened: (§3)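 Single oral dose of 200 mg/kg to NMRI mice, vehicle 10% DMSO in peanut oil. Tail-vein blood (10 µl) taken into water at 0.25, 0.5, 1, 2, 4, 6 and 8 h. Samples extracted by acetonitrile protein precipitation with internal standard. Parent and sulfoxide and sulfone metabolites measured by UPLC-MS/MS (positive ESI, MRM). Triplicate measurements.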

Trypanosoma brucei [9] = experiment: Antimicrobial activity against Trypanosoma brucei NfxR1 infected in dosed NMRI administered QD for 3 days measured on day 6 by neubuaer hemocytometry
Trypanosoma brucei [10] = experiment: Antimicrobial activity against wild type Trypanosoma brucei infected NMRI assessed as cure rate at 50 mg/kg, QD for 3 days measured on day 6 by neubuaer hemocytometry
Trypanosoma brucei [11] = experiment: Antimicrobial activity against Trypanosoma brucei NfxR1 infected in mouse assessed as decrease in parasitemia level at 200 mg/kg, QD for 3 days measured on day 60 by neubuaer hemocytometry
[12] = Fraction unbound in plasma of NMRI mouse at 200 mg/kg, po; format: ADME, organism-based; set-up: dose 200 mg/kg, route oral
[13] = Cmax in NMRI mouse at 200 mg/kg, po after 15 mins; format: ADME, organism-based; set-up: dose 200 mg/kg, route oral; details: in vivo; procedure, shortened: as §3
Blood [14] = experiment: Metabolic stability in blood of NMRI mouse assessed as accumulation of sulfone metabolite at 200 mg/kg, po measured after 8 hrs; details: in vivo
Trypanosoma brucei [15] = experiment: Antimicrobial activity against Trypanosoma brucei wild type; remark: listed apart in the source
Trypanosoma brucei [16] = details: NfxR1, 100 mg/kg
[17] = test system: Trypanosoma brucei gambiense; experiment: Antimicrobial activity against Trypanosoma brucei gambiense
Trypanosoma brucei [18] = experiment: animal or person; details: in Mus musculus, ip, 96 h

EC50 (Trypanosoma brucei [1]) | EC50 (Trypanosoma brucei [3]) | EC50 (Trypanosoma brucei [5]) | SMILES | Ratio EC50 (Trypanosoma brucei [2]) | Ratio EC50 (Trypanosoma brucei [4]) | other results
– | – | – | CSc1ccc(OCc2ncc([N+](=O)[O-])n2C)cc1 [FEXINIDAZOLE] | – | – | ED50 (Trypanosoma brucei [6]): 21 mg/kg; MIC (Trypanosoma brucei [7]): 17.7 µM (≈ 4.94 µg/mL); Stability (Blood [8]): 40000 ng/mL; ED50 (Trypanosoma brucei [9]): 171 mg/kg; Activity (Trypanosoma brucei [10]): 100%; inhibition (Trypanosoma brucei [11]): inactive; fraction unbound [12]: 0.147; Cmax [13]: 961 ng/mL
> 500 µM | > 500 µM | > 500 µM | Cc1ncc([N+](=O)[O-])n1CCO [METRONIDAZOLE] | – | – | –
3.7 µM | 0.31 µM | 3.7 µM | NC(=O)N/N=C/c1ccc([N+](=O)[O-])o1 [NITROFURAZONE] | 12 | 12 | –
9.5 µM | 0.62 µM | 9.6 µM | Cn1c([N+](=O)[O-])cnc1COc1ccc(S(C)(=O)=O)cc1 [FEXINIDAZOLE SULFONE] | 15 | 15 | Stability (Blood [14]): 55000 ng/mL
11.5 µM | 16.4 µM | 11.9 µM | NCCCC(N)(C(=O)O)C(F)F (configuration not stated) [EFLORNITHINE] | 1 | 1 | –
– | – | – | CC1CS(=O)(=O)CCN1/N=C/c1ccc([N+](=O)[O-])o1 (configuration not stated) [NIFURTIMOX] | – | – | MIC (Trypanosoma brucei [15]): 15.2 µM (≈ 4.37 µg/mL); inhibition (Trypanosoma brucei [16]): inactive; EC50 [17]: 0.26 µM; ED50 (Trypanosoma brucei [18]): 36.7 mg/kg; ED99 (Trypanosoma brucei [18]): 128 mg/kg
30.8 µM | 37.8 µM | 30.5 µM | O=[N+]([O-])c1cn2c(n1)OC[C@@H](OCc1ccc(OC(F)(F)F)cc1)C2 [PRETOMANID] | 1 | 1 | –
155 µM | 30 µM | 154 µM | O=C(Cn1ccnc1[N+](=O)[O-])NCc1ccccc1 [BENZNIDAZOLE] | 5 | 5 | –
21 µM | 1.4 µM | 18.4 µM | Cn1c([N+](=O)[O-])cnc1COc1ccc([S+](C)[O-])cc1 (configuration not stated) [FEXINIDAZOLE SULFOXIDE] | 15 | 13 | –

SMILES | EC50 (Trypanosoma brucei [1]) | EC50 (Trypanosoma brucei [3]) | EC50 (Trypanosoma brucei [5]) | Ratio EC50 (Trypanosoma brucei [2]) | Ratio EC50 (Trypanosoma brucei [4]) | other results
NC(=O)c1cc(N2CC2)c([N+](=O)[O-])cc1[N+](=O)[O-] [TRETAZICAR] | 10.2 µM | 0.54 µM | 8 µM | 19 | 15 | –
N=C(N)c1ccc(OCCCCCOc2ccc(C(=N)N)cc2)cc1 [PENTAMIDINE] | 0.0017 µM | 0.00095 µM | 0.0026 µM | 2 | 3 | –
